Screening data: PubChem BioAssay, several laboratories
14-3-3 Bad inh: disrupts binding of bovine 14-3-3 zeta to phospho-Bad peptide. TR-FRET 14-3-3zeta/Dy647-pBad peptide displacement, 1 h. actives 0.71% (n = 220,000). inhibition, % at 21.7 µM. AID 781;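 active means inhibition above about 70%, limit read from the data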;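 further: 0% = full 14-3-3 plus peptide FRET controls and 100% = background without 14-3-3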
Target sequence (P63103 whole entry, looked up): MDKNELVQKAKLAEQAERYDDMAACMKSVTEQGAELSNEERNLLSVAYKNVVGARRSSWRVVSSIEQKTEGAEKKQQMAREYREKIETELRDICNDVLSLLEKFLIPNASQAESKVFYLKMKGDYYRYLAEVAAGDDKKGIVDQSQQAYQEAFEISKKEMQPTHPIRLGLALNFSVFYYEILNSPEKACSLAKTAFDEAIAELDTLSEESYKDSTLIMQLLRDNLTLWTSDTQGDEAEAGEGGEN
RBBP9 inh: inhibitors of human serine hydrolase RBBP9 | recombinant RBBP9, FP-Rh probe fluorescence polarization | inhibition, % at 7.94 µM | actives 0.2% (n = 220,000) | AID 1515;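 active means inhibition above the campaign mean of all tested compounds plus 3 SD, cut at about 14% in these data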;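 further: plate controls were DMSO wells with RBBP9 for no effect and wells lacking RBBP9 protein for full effect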
Target sequence (O75884 whole entry, looked up): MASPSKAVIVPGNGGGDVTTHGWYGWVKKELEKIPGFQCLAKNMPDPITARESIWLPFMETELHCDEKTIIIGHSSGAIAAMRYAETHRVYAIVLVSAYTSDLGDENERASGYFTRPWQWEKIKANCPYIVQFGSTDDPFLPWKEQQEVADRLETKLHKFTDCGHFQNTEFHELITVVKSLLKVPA
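Assay system: recombinant human RBBP9; Reagent: Serine-hydrolase probe FP-Rh, 375 nM pre-mixing; Doses: 7.94 µM single dose, 0.794% DMSO; Incubation: 30 min then 45 min, 25 °C; Detection: fluorescence polarization (mP), excitation 525 nm, emission 598 nm; Evaluation: percent inhibition from mP, scaled between DMSO and no-protein wells.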
WT yeast gro inh: growth inhibition of WT yeast, mitochondrial fusion screen. mitochondrial fusion phenotypic screen, WT strain. inhibition, % at 10 µM. AID 1362. actives 2.1% (n = 190,000); in the data active means inhibition above about 58%; tested in S. cerevisiae
NCF1 inh: p47phox (human) inhibition | P14598 | p47phox/p22phox peptide binding, fluorescence polarization, 2 h | inhibition, % at 24.7 µM | actives 0.53% (n = 220,000) | AID 1274;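 active means inhibition above about 30%, limit read from the data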;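 further: 0% = p47phox with labelled peptide and 100% = labelled peptide alone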
ROMK mod: modulators of human ROMK potassium channel; P48048; Tet-inducible ROMK, thallium flux fluorescence; actives lie on both sides; B-score at 10 µM; actives 2% (n = 130,000);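 active means signal ratio slope over the read window, or its plate-corrected B-score, at least 3 SD from the plate mean, either direction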;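 further: B-score of the F/F0 ratio slope over 7 to 12 s after thallium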
KCC2 mod: modulators of human KCC2 chloride dependent transport. Q9H2X9. actives 2.2% (n = 190,000). B-score of Tl+ flux slope (higher = more flux/activation; lower = inhibition) at 10 µM. KCC2 cells, thallium flux FluoZin-2 fluorescence;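 active means thallium flux slope and its plate-corrected score both differing from the plate sample mean at a set confidence after two filtering rounds, in either direction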;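 further: slope of fluorescence scaled to starting intensity during 10 to 20 s after thallium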
ROMK hit retest: retested hit modulating human ROMK potassium channel. normalized thallium flux (F/F0 slope) at 10 µM. AID 1917. shares compounds with ROMK mod. ROMK thallium flux, fluorescence ratio; stronger effect = lower value. actives 54% (n = 3,000);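 active means Flux at 10 µM at least 3 SD below or above vehicle control mean in one or both replicates; inconclusive means no clear call, values can overlap the other calls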
* hit, by the source's call; ? = inconclusive; · = no result shown. Hits are enriched below; roughly 5.8% of the tested compounds scored in any of these assays.

SMILES	14-3-3 Bad inh	RBBP9 inh	WT yeast gro inh	NCF1 inh	ROMK mod	KCC2 mod	ROMK hit retest
N#Cc1cc2cc3c(cc2nc1NCCNC(=S)NCCCN1CCOCC1)OCO3	0	-6	11	3	0.76	·	·
COc1ccc(CN2CC(C(=O)NCCC(C)C)CC2=O)cc1 (stereo not drawn)	-9	5	-8	2	0.11	0.51	·
COC(Cc1n[nH]c(=S)n1-c1ccccc1)OC	76*	-3	3	0	·	0.0011	0.073
COC(=O)CNC(=O)COC(=O)Cc1ccc(Cl)cc1	-10	-3	6	-7	0.27	0.12	·
O=C(c1cccc(COc2cccc3ccccc23)c1)N1CCCC1	-1	11	45	-19	-3.5*	-0.55	0.087
CC(=O)N1C(=O)C(=C2C=C(C)OC(C)=C2)c2ccccc21	-2	-6	7	-58	·	-0.04	0.062*
COc1ccc(OC)c(C2=C[N+](=O)C(C)(C)C(C)(C)N2[O-])c1	4	-7	-8	-7	4.6*	-0.78	0.088
COc1ccc(CCNC(=O)Cc2c(Cl)cccc2Cl)cc1	22	-12	28	1	-0.68	0.016	·
O=C(CCl)c1ccc2c(c1)CCN2C(=O)C1CC1	8	-3	14	-7	-2.8*	-0.32	0.064*
O=C(Nc1ccc(Cl)cn1)c1ccc(COc2ccccc2Br)o1	-6	-3	43	-16	0.042	-1.4	·
c1ccc(-n2cnc3cc(NCc4ccco4)ccc32)cc1	2	-7	17	2	3.3*	-0.0057	?
O=C(NC1CC1)C1=C[C@@H](c2c[nH]c3ccccc23)C[C@@H](OCCCCO)O1	-5	·	·	-19	·	-0.34	·
Cn1cc(C(=O)N2CCc3ccccc32)cn1	-26	-3	15	0	·	-0.43	·
Cc1ccc(-c2nnc(N3CCCCC3)c3ccccc23)cc1	5	-3	·	-15	·	-3.3	·
CC1=Nc2cc(C(=O)NCCCOC(C)C)ccc2Sc2ccc(C)cc21	-1	1	8	-18	4.3*	-0.83	0.091
Cc1ccc(-n2cccc2/C=C2/C(=N)N3C(=NC2=O)SN=C3S(C)(=O)=O)cc1Cl	16	-11	17	-113	·	-2.2	0.075
CCCCCCCCCCCC(=O)N1CC(=O)NC(=O)C1	7	-12	·	3	·	0.14	·
C=CCOC(=O)C1C(=O)CC(C)(O)C(C(=O)OCC=C)C1c1ccc(OC)cc1 (stereo not drawn)	9	-2	-5	-3	1.2*	·	0.075
Cc1ccc(NC(=O)c2ccc3c(c2)[nH]c(=O)n3C(C)C)cc1	-6	-3	2	-10	2.9*	0.38	0.085
CC(=O)N1CCN(C(=S)c2ccc(-c3ccc(Cl)cc3)o2)CC1	16	-2	-11	-3	-2.5*	-0.61	0.055*
Cc1[nH]n(-c2ccccc2)c(=O)c1C(C[N+](=O)[O-])c1ccc(Cl)cc1 (stereo not drawn)	-14	8	20	-7	-3*	-0.0017	0.061*
Cn1c(SCC(=O)Nc2ccccc2)nnc1-c1ccc2nonc2c1	0	-6	·	2	0.4	1.4	·
CCCS(=O)(=O)c1c(S(=O)(=O)CCC)c2cnccn2c1C(=O)c1ccc(CC)cc1	5	-1	-21	-7	-4.1*	0.41	0.066*
C=CCN(CC=C)C(=O)c1ccc(OC2CCN(S(=O)(=O)N(C)C)CC2)cc1	-14	5	1	1	0.11	0.61	·
CS(=O)(=O)n1nc(OC(=O)c2cc(Br)ccc2Cl)cc1N	68	3	1	1	-3*	1.1	0.054*
O=C(C1CCN(CC2CC=CCC2)CC1)N(CCc1ccccc1)Cc1ccccc1 (stereo not drawn)	17	-5	-5	-1	-2.8*	·	0.064*
